How the values were obtained:
[1] = molecular target: T1, Serotonin 3 (5-HT3) receptor (Rattus norvegicus, UniProt P35563+Q9JJ16); experiment: Binding affinity against radioligand [3H]quipazine labeled 5-hydroxytryptamine 3 receptor sites in neuroblastoma-glioma (NG108-15) cells.
T1 sequence (P35563 whole entry): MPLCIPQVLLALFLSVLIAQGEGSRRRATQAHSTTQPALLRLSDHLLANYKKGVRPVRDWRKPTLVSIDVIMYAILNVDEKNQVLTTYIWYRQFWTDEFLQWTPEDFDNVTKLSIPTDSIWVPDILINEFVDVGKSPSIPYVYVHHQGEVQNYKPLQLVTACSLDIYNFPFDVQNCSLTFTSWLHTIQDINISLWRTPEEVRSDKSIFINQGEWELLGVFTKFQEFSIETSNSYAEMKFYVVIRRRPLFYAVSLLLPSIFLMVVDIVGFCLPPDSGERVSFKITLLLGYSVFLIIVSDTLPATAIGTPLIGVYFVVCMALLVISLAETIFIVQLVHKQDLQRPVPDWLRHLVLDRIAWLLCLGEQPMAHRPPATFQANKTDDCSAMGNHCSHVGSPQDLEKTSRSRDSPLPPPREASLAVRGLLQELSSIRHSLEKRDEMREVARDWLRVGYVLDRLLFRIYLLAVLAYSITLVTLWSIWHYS
T1 sequence (Q9JJ16 whole entry): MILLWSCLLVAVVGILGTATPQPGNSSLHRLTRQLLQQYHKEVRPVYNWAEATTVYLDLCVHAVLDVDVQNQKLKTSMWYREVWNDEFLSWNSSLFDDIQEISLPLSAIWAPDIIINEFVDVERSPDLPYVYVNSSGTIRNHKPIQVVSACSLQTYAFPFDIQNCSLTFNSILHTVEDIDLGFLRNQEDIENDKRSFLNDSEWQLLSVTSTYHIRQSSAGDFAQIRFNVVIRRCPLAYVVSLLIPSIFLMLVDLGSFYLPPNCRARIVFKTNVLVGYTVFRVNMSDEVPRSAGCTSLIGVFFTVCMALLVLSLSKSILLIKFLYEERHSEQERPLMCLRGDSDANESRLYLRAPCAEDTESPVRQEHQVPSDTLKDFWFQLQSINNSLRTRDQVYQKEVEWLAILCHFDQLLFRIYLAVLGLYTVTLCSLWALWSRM

[2] = molecular target: Serotonin 3 (5-HT3) receptor (Rattus norvegicus) (UniProt P35563+Q9JJ16); experiment: In vivo inhibitory concentration after 5 minutes against 5-hydroxytryptamine 3 receptor induced bradycardia [bezold-jarisch (B-J) reflex test] in rat by intravenous administration; type: functional, organism-based
Summary of the method: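 Compounds given iv. The 5-HT-induced bradycardia (Bezold–Jarisch reflex) was measured at 5 min. ED50 is the dose reducing the bradycardia by 50%, from four determinations.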

Canis familiaris [3] = experiment: Mean percentage increase emetic latency in dog after an intravenous administration of 0.1 mg/kg of drug; type: functional, Canis lupus familiaris
Summary of the method: (§1)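 Adult male fasted beagle dogs (9-15 kg), fed on the day of the experiment; test drug given iv 30 min before cisplatin (3 mg/kg, iv, dissolved by sonication in saline). Dogs were monitored for 6 h. Emesis was defined as productive regurgitation of stomach contents.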

Canis familiaris [4] = experiment: Mean percentage increase emetic latency in dog after an intravenous administration of 1 mg/kg of drug (when dogs did not vomit, 360 min); type: functional, Canis lupus familiaris; summary of the method: as §1
Canis familiaris [5] = experiment: Mean percentage reduction due to cisplatin-induced emetic episodes in dog after an intravenous administration of 1 mg/kg of drug; type: functional, Canis lupus familiaris
Summary of the method: (§2)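 Adult male fasted beagle dogs (9-15 kg) received test drug iv 30 min before cisplatin (3 mg/kg, iv, in saline) and were monitored for 6 h. Episodes were counted as productive regurgitation of stomach contents. Percent reduction is versus the control group (n = 7); n = 2-4 dogs per dose.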

Canis familiaris [6] = experiment: Mean percentage reduction due to cisplatin-induced emetic episodes in dog after an intravenous administration of 0.3 mg/kg of drug; type: functional, Canis lupus familiaris; summary of the method: as §2
Canis familiaris [7] = experiment: Mean percentage reduction due to cisplatin-induced emetic episodes in dog after an intravenous administration of 0.1 mg/kg of drug; type: functional, Canis lupus familiaris; summary of the method: as §2
Canis familiaris [8] = experiment: Mean percentage increase emetic latency in dog after an intravenous administration of 0.3 mg/kg of drug; type: functional, Canis lupus familiaris; summary of the method: as §1
Canis familiaris [9] = experiment: Mean percentage increase emetic latency in dog after an intravenous administration of 0.01 mg/kg of drug; type: functional, Canis lupus familiaris
Summary of the method: (§3)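 Adult male fasted beagles (9–15 kg) received drug 30 min (iv) or 60 min (po) before cisplatin 3 mg/kg iv, dissolved by sonication in saline. Dogs were then observed 6 h, with emesis defined as productive regurgitation. Episode counts and latency were compared with controls (n = 7), using 2–4 dogs per dose. Dogs that never vomited were assigned 360 min latency.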

Canis familiaris [10] = experiment: Mean percentage reduction due to cisplatin-induced emetic episodes in dog after an intravenous administration of 0.01 mg/kg of drug; type: functional, Canis lupus familiaris; summary of the method: as §3
Canis familiaris [11] = experiment: Mean percentage increase emetic latency in dog after an peroral administration of 0.1 mg/kg of drug; type: functional, Canis lupus familiaris; details: route oral; summary of the method: as §3
Canis familiaris [12] = experiment: Mean percentage increase emetic latency in dog after an intravenous administration of 0.3 mg/kg of drug (when dogs did not vomit,360min); type: functional, Canis lupus familiaris; summary of the method: as §3
Canis familiaris [13] = experiment: Mean percentage reduction due to cisplatin-induced emetic episodes in dog after an peroral administration of 1.0 mg/kg of drug; type: functional, Canis lupus familiaris; details: route oral; summary of the method: as §3
Canis familiaris [14] = experiment: Mean percentage increase emetic latency in dog after an intravenous administration of 0.03 mg/kg of drug; type: functional, Canis lupus familiaris; summary of the method: as §3
Canis familiaris [15] = experiment: Mean percentage reduction due to cisplatin-induced emetic episodes in dog after an peroral administration of 0.1 mg/kg of drug; type: functional, Canis lupus familiaris; details: route oral; summary of the method: as §3
Canis familiaris [16] = experiment: Mean percentage increase emetic latency in dog after an peroral administration of 1.0 mg/kg of drug; type: functional, Canis lupus familiaris; details: route oral; summary of the method: as §3
Canis familiaris [17] = experiment: Mean percentage reduction due to cisplatin-induced emetic episodes in dog after an intravenous administration of 0.03 mg/kg of drug; type: functional, Canis lupus familiaris; summary of the method: as §3

| SMILES | Ki [1] | ED50 [2] | further results |
| --- | --- | --- | --- |
| CCCCn1c(=O)c(C(=O)NC2CC3CCC(C2)N3C)c(O)c2cccnc21 (stereo not drawn) | 6.4 nM | > 0.1 mg/kg |  |
| CN1C2CCC1CC(OC(=O)c1c(O)c3cccnc3n(-c3ccccc3)c1=O)C2 (stereo not drawn) | > 100 nM |  |  |
| CCCCn1c(=O)c(C(=O)NC2CC3CCC(C2)N3C)c(O)c2ccccc21 (stereo not drawn) | 0.48 nM | 0.29 mg/kg |  |
| O=C(NC1CCN2CCCC1C2)c1cnc2ccccc2c1O (stereo not drawn) | 18 nM |  |  |
| CN1C2CCC1CC(NC(=O)c1cnc3ccccc3c1N)C2 (stereo not drawn) | > 100 nM |  |  |
| Cc1nccn1CC1CCc2c(c3ccccc3n2C)C1=O (stereo not drawn) [ONDANSETRON] |  | 0.021 mg/kg | Increase (Canis familiaris [3]): 33%; Increase (Canis familiaris [4]): >284%; Reduction (Canis familiaris [5]): 100%; Reduction (Canis familiaris [6]): 61%; Reduction (Canis familiaris [7]): 18%; Increase (Canis familiaris [8]): 115% |
| CN1C2CCC1CC(NC(=O)c1c(O)nc3ccccc3c1O)C2 (stereo not drawn) |  | 0.22 mg/kg |  |
| CN1C2CCC1CC(NC(=O)c1c(O)c3ccccc3[nH]c1=O)C2 (stereo not drawn) | 7.6 nM |  |  |
| CN1C2CCC1CC(OC(=O)c1cnc3ccccc3c1O)C2 (stereo not drawn) | 6.1 nM | 0.0017 mg/kg |  |
| CCCCn1c(=O)c(C(=O)OC2CC3CCC(C2)N3C)c(O)c2ccccc21 (stereo not drawn) | > 100 nM |  |  |
| Cc1ccc2c(O)c(C(=O)NC3CC4CCC(C3)N4C)cnc2n1 (stereo not drawn) | > 100 nM |  |  |
| Cc1nc2ccccc2c(O)c1C(=O)OC1CC2CCC(C1)N2C (stereo not drawn) | 58 nM |  |  |
| CN1C2CCCC1CC(NC(=O)c1nn(C)c3ccccc13)C2 (stereo not drawn) |  | 0.019 mg/kg |  |
| CN1C2CCC1CC(OC(=O)c1cnc3ccccc3c1)C2 (stereo not drawn) | 66.9 nM | 0.37 mg/kg |  |
| CN1C2CCC1CC(NC(=O)c1c(O)c3ccccc3n(-c3ccccc3)c1=O)C2 (stereo not drawn) | 1.4 nM | 0.073 mg/kg |  |
| CCCCn1c(=O)c(C(=O)OC2CC3CCC(C2)N3C)c(O)c2cccnc21 (stereo not drawn) | > 100 nM |  |  |
| CN1C2CCC1CC(NC(=O)c1cnc3ccccc3c1O)C2 (stereo in doubt; 6h) | 100 nM |  |  |
| CN1C2CCC1CC(NC(=O)c1cnc3ccccc3c1)C2 (stereo not drawn) | > 100 nM |  |  |
| CN1C2CCCC1CC(NC(=O)c1cnc3ccccc3c1O)C2 (stereo not drawn) | 30 nM |  |  |
| CN1C2CCC1CC(NC(=O)c1c(O)c3cccnc3n(-c3ccccc3)c1=O)C2 (stereo not drawn) | 14 nM |  |  |
| Cc1nc2ccccc2c(O)c1C(=O)NC1CC2CCC(C1)N2C (stereo not drawn) | 7.2 nM | 0.015 mg/kg |  |
| CN1C2CCC1CC(NC(=O)c1cnc3ccccc3c1Cl)C2 (stereo not drawn) | 85 nM |  |  |
| CN1C2CCC1CC(NC(=O)c1cnc3ccccc3c1O)C2 (stereo in doubt; 6f) | 1.5 nM |  | Increase (Canis familiaris [9]): 14%; Increase (Canis familiaris [3]): 116%; Reduction (Canis familiaris [10]): 44%; Reduction (Canis familiaris [6]): 100%; Reduction (Canis familiaris [7]): 80%; Increase (Canis familiaris [11]): 32%; Increase (Canis familiaris [12]): >284%; Increase (Canis familiaris [13]): 88%; Increase (Canis familiaris [14]): 23%; Reduction (Canis familiaris [15]): 64%; Increase (Canis familiaris [16]): 142%; Reduction (Canis familiaris [17]): 54% |
| Cc1ccc2c(O)c(C(=O)OC3CC4CCC(C3)N4C)cnc2n1 (stereo not drawn) | > 100 nM |  |  |
